System: patients with Rb+ advanced solid tumors or lymphomas
Test: Safety assessments, adverse events
Type: in vivo, human
Summary of the method: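 Oral test compound given daily 3-weeks-on/1-week-off in 28-day cycles, with doses escalated by a Bayesian logistic regression model with overdose control. Safety assessments, including ECGs, were done at baseline and at regular intervals. AEs were graded by CTCAE v4.0 and classed as suspected related to treatment. All patients dosed at least once were included; summaries were descriptive per dose level.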

[1] = 50 mg 3-weeks-on/1-week-off, n = 4
[2] = 70 mg 3-weeks-on/1-week-off, n = 2
[3] = 140 mg 3-weeks-on/1-week-off, n = 4
[4] = 260 mg 3-weeks-on/1-week-off, n = 4
[5] = 280 mg 3-weeks-on/1-week-off, n = 4
[6] = 350 mg 3-weeks-on/1-week-off, n = 5
[7] = 400 mg 3-weeks-on/1-week-off, n = 5

## CN(C)C(=O)c1cc2cnc(Nc3ccc(N4CCNCC4)cn3)nc2n1C1CCCC1 [ribociclib]
[1]
  Anemia, Grade 3/4, AE suspected related to study treatment: 0 n (%)
  Anemia, Grade All, AE suspected related to study treatment: 0 n (%)
  Appetite decreased, Grade 3/4, AE suspected related to study treatment: 0 n (%)
  Appetite decreased, Grade All, AE suspected related to study treatment: 0 n (%)
  Blood creatinine increased, Grade 3/4, AE suspected related to study treatment: 0 n (%)
  Blood creatinine increased, Grade All, AE suspected related to study treatment: 0 n (%)
  Diarrhea, Grade 3/4, AE suspected related to study treatment: 0 n (%)
  Diarrhea, Grade All, AE suspected related to study treatment: 0 n (%)
  Fatigue, Grade 3/4, AE suspected related to study treatment: 0 n (%)
  Fatigue, Grade All, AE suspected related to study treatment: 2 (50) n (%)
  Leukopenia, Grade 3/4, AE suspected related to study treatment: 0 n (%)
  Leukopenia, Grade All, AE suspected related to study treatment: 0 n (%)
  Lymphopenia, Grade 3/4, AE suspected related to study treatment: 0 n (%)
  Lymphopenia, Grade All, AE suspected related to study treatment: 0 n (%)
  Nausea, Grade 3/4, AE suspected related to study treatment: 0 n (%)
  Nausea, Grade All, AE suspected related to study treatment: 0 n (%)
  Neutropenia, Grade 3/4, AE suspected related to study treatment: 0 n (%)
  Neutropenia, Grade All, AE suspected related to study treatment: 0 n (%)
  Thrombocytopenia, Grade 3/4, AE suspected related to study treatment: 0 n (%)
  Thrombocytopenia, Grade All, AE suspected related to study treatment: 0 n (%)
  Vomiting, Grade 3/4, AE suspected related to study treatment: 0 n (%)
  Vomiting, Grade All, AE suspected related to study treatment: 0 n (%)
[2]
  Anemia, Grade 3/4, AE suspected related to study treatment: 0 n (%)
  Anemia, Grade All, AE suspected related to study treatment: 0 n (%)
  Appetite decreased, Grade 3/4, AE suspected related to study treatment: 0 n (%)
  Appetite decreased, Grade All, AE suspected related to study treatment: 0 n (%)
  Blood creatinine increased, Grade 3/4, AE suspected related to study treatment: 0 n (%)
  Blood creatinine increased, Grade All, AE suspected related to study treatment: 0 n (%)
  Diarrhea, Grade 3/4, AE suspected related to study treatment: 0 n (%)
  Diarrhea, Grade All, AE suspected related to study treatment: 0 n (%)
  Fatigue, Grade 3/4, AE suspected related to study treatment: 0 n (%)
  Fatigue, Grade All, AE suspected related to study treatment: 2 (100) n (%)
  Leukopenia, Grade 3/4, AE suspected related to study treatment: 0 n (%)
  Leukopenia, Grade All, AE suspected related to study treatment: 0 n (%)
  Lymphopenia, Grade 3/4, AE suspected related to study treatment: 0 n (%)
  Lymphopenia, Grade All, AE suspected related to study treatment: 0 n (%)
  Nausea, Grade 3/4, AE suspected related to study treatment: 0 n (%)
  Nausea, Grade All, AE suspected related to study treatment: 1 (50) n (%)
  Neutropenia, Grade 3/4, AE suspected related to study treatment: 0 n (%)
  Neutropenia, Grade All, AE suspected related to study treatment: 0 n (%)
  Thrombocytopenia, Grade 3/4, AE suspected related to study treatment: 0 n (%)
  Thrombocytopenia, Grade All, AE suspected related to study treatment: 0 n (%)
  Vomiting, Grade 3/4, AE suspected related to study treatment: 0 n (%)
  Vomiting, Grade All, AE suspected related to study treatment: 1 (50) n (%)
[3]
  Anemia, Grade 3/4, AE suspected related to study treatment: 0 n (%)
  Anemia, Grade All, AE suspected related to study treatment: 0 n (%)
  Appetite decreased, Grade 3/4, AE suspected related to study treatment: 0 n (%)
  Appetite decreased, Grade All, AE suspected related to study treatment: 1 (25) n (%)
  Blood creatinine increased, Grade 3/4, AE suspected related to study treatment: 0 n (%)
  Blood creatinine increased, Grade All, AE suspected related to study treatment: 0 n (%)
  Diarrhea, Grade 3/4, AE suspected related to study treatment: 0 n (%)
  Diarrhea, Grade All, AE suspected related to study treatment: 0 n (%)
  Fatigue, Grade 3/4, AE suspected related to study treatment: 0 n (%)
  Fatigue, Grade All, AE suspected related to study treatment: 3 (75) n (%)
  Leukopenia, Grade 3/4, AE suspected related to study treatment: 0 n (%)
  Leukopenia, Grade All, AE suspected related to study treatment: 0 n (%)
  Lymphopenia, Grade 3/4, AE suspected related to study treatment: 0 n (%)
  Lymphopenia, Grade All, AE suspected related to study treatment: 0 n (%)
  Nausea, Grade 3/4, AE suspected related to study treatment: 0 n (%)
  Nausea, Grade All, AE suspected related to study treatment: 0 n (%)
  Neutropenia, Grade 3/4, AE suspected related to study treatment: 0 n (%)
  Neutropenia, Grade All, AE suspected related to study treatment: 0 n (%)
  Thrombocytopenia, Grade 3/4, AE suspected related to study treatment: 0 n (%)
  Thrombocytopenia, Grade All, AE suspected related to study treatment: 0 n (%)
  Vomiting, Grade 3/4, AE suspected related to study treatment: 0 n (%)
  Vomiting, Grade All, AE suspected related to study treatment: 0 n (%)
[4]
  Anemia, Grade 3/4, AE suspected related to study treatment: 0 n (%)
  Anemia, Grade All, AE suspected related to study treatment: 0 n (%)
  Appetite decreased, Grade 3/4, AE suspected related to study treatment: 0 n (%)
  Appetite decreased, Grade All, AE suspected related to study treatment: 0 n (%)
  Blood creatinine increased, Grade 3/4, AE suspected related to study treatment: 0 n (%)
  Blood creatinine increased, Grade All, AE suspected related to study treatment: 0 n (%)
  Diarrhea, Grade 3/4, AE suspected related to study treatment: 0 n (%)
  Diarrhea, Grade All, AE suspected related to study treatment: 0 n (%)
  Fatigue, Grade 3/4, AE suspected related to study treatment: 0 n (%)
  Fatigue, Grade All, AE suspected related to study treatment: 4 (100) n (%)
  Leukopenia, Grade 3/4, AE suspected related to study treatment: 0 n (%)
  Leukopenia, Grade All, AE suspected related to study treatment: 1 (25) n (%)
  Lymphopenia, Grade 3/4, AE suspected related to study treatment: 0 n (%)
  Lymphopenia, Grade All, AE suspected related to study treatment: 2 (50) n (%)
  Nausea, Grade 3/4, AE suspected related to study treatment: 0 n (%)
  Nausea, Grade All, AE suspected related to study treatment: 0 n (%)
  Neutropenia, Grade 3/4, AE suspected related to study treatment: 0 n (%)
  Neutropenia, Grade All, AE suspected related to study treatment: 0 n (%)
  Thrombocytopenia, Grade 3/4, AE suspected related to study treatment: 0 n (%)
  Thrombocytopenia, Grade All, AE suspected related to study treatment: 0 n (%)
  Vomiting, Grade 3/4, AE suspected related to study treatment: 0 n (%)
  Vomiting, Grade All, AE suspected related to study treatment: 0 n (%)
[5]
  Anemia, Grade 3/4, AE suspected related to study treatment: 0 n (%)
  Anemia, Grade All, AE suspected related to study treatment: 0 n (%)
  Appetite decreased, Grade 3/4, AE suspected related to study treatment: 0 n (%)
  Appetite decreased, Grade All, AE suspected related to study treatment: 2 (50) n (%)
  Blood creatinine increased, Grade 3/4, AE suspected related to study treatment: 0 n (%)
  Blood creatinine increased, Grade All, AE suspected related to study treatment: 0 n (%)
  Diarrhea, Grade 3/4, AE suspected related to study treatment: 0 n (%)
  Diarrhea, Grade All, AE suspected related to study treatment: 1 (25) n (%)
  Fatigue, Grade 3/4, AE suspected related to study treatment: 0 n (%)
  Fatigue, Grade All, AE suspected related to study treatment: 1 (25) n (%)
  Leukopenia, Grade 3/4, AE suspected related to study treatment: 0 n (%)
  Leukopenia, Grade All, AE suspected related to study treatment: 1 (25) n (%)
  Lymphopenia, Grade 3/4, AE suspected related to study treatment: 1 (25) n (%)
  Lymphopenia, Grade All, AE suspected related to study treatment: 1 (25) n (%)
  Nausea, Grade 3/4, AE suspected related to study treatment: 0 n (%)
  Nausea, Grade All, AE suspected related to study treatment: 2 (50) n (%)
  Neutropenia, Grade 3/4, AE suspected related to study treatment: 0 n (%)
  Neutropenia, Grade All, AE suspected related to study treatment: 1 (25) n (%)
  Thrombocytopenia, Grade 3/4, AE suspected related to study treatment: 0 n (%)
  Thrombocytopenia, Grade All, AE suspected related to study treatment: 1 (25) n (%)
  Vomiting, Grade 3/4, AE suspected related to study treatment: 0 n (%)
  Vomiting, Grade All, AE suspected related to study treatment: 0 n (%)
[6]
  Anemia, Grade 3/4, AE suspected related to study treatment: 0 n (%)
  Anemia, Grade All, AE suspected related to study treatment: 2 (40) n (%)
  Appetite decreased, Grade 3/4, AE suspected related to study treatment: 0 n (%)
  Appetite decreased, Grade All, AE suspected related to study treatment: 1 (20) n (%)
  Blood creatinine increased, Grade 3/4, AE suspected related to study treatment: 0 n (%)
  Blood creatinine increased, Grade All, AE suspected related to study treatment: 3 (60) n (%)
  Diarrhea, Grade 3/4, AE suspected related to study treatment: 0 n (%)
  Diarrhea, Grade All, AE suspected related to study treatment: 1 (20) n (%)
  Fatigue, Grade 3/4, AE suspected related to study treatment: 0 n (%)
  Fatigue, Grade All, AE suspected related to study treatment: 1 (20) n (%)
  Leukopenia, Grade 3/4, AE suspected related to study treatment: 0 n (%)
  Leukopenia, Grade All, AE suspected related to study treatment: 2 (40) n (%)
  Lymphopenia, Grade 3/4, AE suspected related to study treatment: 1 (20) n (%)
  Lymphopenia, Grade All, AE suspected related to study treatment: 1 (20) n (%)
  Nausea, Grade 3/4, AE suspected related to study treatment: 0 n (%)
  Nausea, Grade All, AE suspected related to study treatment: 2 (40) n (%)
  Neutropenia, Grade 3/4, AE suspected related to study treatment: 0 n (%)
  Neutropenia, Grade All, AE suspected related to study treatment: 1 (20) n (%)
  Thrombocytopenia, Grade 3/4, AE suspected related to study treatment: 0 n (%)
  Thrombocytopenia, Grade All, AE suspected related to study treatment: 0 n (%)
  Vomiting, Grade 3/4, AE suspected related to study treatment: 0 n (%)
  Vomiting, Grade All, AE suspected related to study treatment: 2 (40) n (%)
[7]
  Anemia, Grade 3/4, AE suspected related to study treatment: 0 n (%)
  Anemia, Grade All, AE suspected related to study treatment: 2 (40) n (%)
  Appetite decreased, Grade 3/4, AE suspected related to study treatment: 0 n (%)
  Appetite decreased, Grade All, AE suspected related to study treatment: 0 n (%)
  Blood creatinine increased, Grade 3/4, AE suspected related to study treatment: 0 n (%)
  Blood creatinine increased, Grade All, AE suspected related to study treatment: 1 (20) n (%)
  Diarrhea, Grade 3/4, AE suspected related to study treatment: 0 n (%)
  Diarrhea, Grade All, AE suspected related to study treatment: 0 n (%)
  Fatigue, Grade 3/4, AE suspected related to study treatment: 0 n (%)
  Fatigue, Grade All, AE suspected related to study treatment: 1 (20) n (%)
  Leukopenia, Grade 3/4, AE suspected related to study treatment: 0 n (%)
  Leukopenia, Grade All, AE suspected related to study treatment: 1 (20) n (%)
  Lymphopenia, Grade 3/4, AE suspected related to study treatment: 0 n (%)
  Lymphopenia, Grade All, AE suspected related to study treatment: 0 n (%)
  Nausea, Grade 3/4, AE suspected related to study treatment: 0 n (%)

From article PMC5621377 (Clinical cancer research : an official journal of the …, 2016)
